Experimental data from different studies.
Lines come from different studies, so protocols differ. ≈ marks a conversion by molar mass, not a printed value.
Organism: Cryptococcus neoformans

| SMILES | assay | system | setting | measurement | value |
| --- | --- | --- | --- | --- | --- |
| Cl.Oc1cccc2c1[nH]c1c(C3=CC4(O)CC/C=C\CCCCN5CCC3C3(CC6/C=C\CCCCN6C43)C5)nccc12 (single isomer, unassigned; (+)) | microbial growth | ATCC90113 | – | IC50 | 2.69 µg/mL |
| C[C@@H]1[C@H](O)[C@@H](C)/C=C/C=C/C=C/C=C/C=C/C=C/C=C/[C@H](O[C@@H]2O[C@H](C)[C@@H](O)[C@H](N)[C@@H]2O)C[C@@H]2O[C@](O)(C[C@@H](O)C[C@@H](O)[C@H](O)CC[C@@H](O)C[C@@H](O)CC(=O)O[C@H]1C)C[C@H](O)[C@H]2C(=O)O | microbial growth, broth dilution | ATCC90113 | – | IC50 | 0.24 µg/mL (≈ 0.26 µM) |
| OCCN1CCN(CCCN2c3ccccc3Sc3ccc(Cl)cc32)CC1 | microbial growth, broth dilution | – | – | MIC | 16 µg/mL |
| O=C(CCCCCC[P+](c1ccccc1)(c1ccccc1)c1ccccc1)Nc1ccc(O)c(O)c1.[Br-] | microbial growth, broth dilution | ATCC208821 | 24 h | MIC | > 32 µg/mL |
| CCCCCCCCCCCCCC(O)CC(O)CO (centres unmarked) | microbial growth, broth dilution | ATCC90113 | – | IC50 | 32.9 µg/mL (≈ 114 µM) |
| OC(Cn1cncn1)(Cn1cncn1)c1ccc(F)cc1F | microbial growth, broth dilution | ATCC208821 | 24 h | MIC | 8 µg/mL |
| C[C@@H]1[C@H](O)[C@@H](C)/C=C/C=C/C=C/C=C/C=C/C=C/C=C/[C@H](O[C@@H]2O[C@H](C)[C@@H](O)[C@H](N)[C@@H]2O)C[C@@H]2O[C@](O)(C[C@@H](O)C[C@@H](O)[C@H](O)CC[C@@H](O)C[C@@H](O)CC(=O)O[C@H]1C)C[C@H](O)[C@H]2C(=O)O | microbial growth | ATCC90113 | – | MIC | 1.25 µg/mL |
| C[C@@H]1[C@H](O)[C@@H](C)/C=C/C=C/C=C/C=C/C=C/C=C/C=C/[C@H](O[C@@H]2O[C@H](C)[C@@H](O)[C@H](N)[C@@H]2O)C[C@@H]2O[C@](O)(C[C@@H](O)C[C@@H](O)[C@H](O)CC[C@@H](O)C[C@@H](O)CC(=O)O[C@H]1C)C[C@H](O)[C@H]2C(=O)O | microbial killing | ATCC90113 | – | MFC | 0.68 µM (≈ 0.628 µg/mL) |
| Cc1occc(=O)c1O | microbial growth, broth dilution | – | 48 h | MIC | > 100 µM |
| O=C(CCCCCC[P+](c1ccccc1)(c1ccccc1)c1ccccc1)Nc1cc(O)c(O)c(O)c1.[Br-] | microbial growth, broth dilution | ATCC208821 | 24 h | MIC | 32 µg/mL |
| C[C@@H]1[C@H](O)[C@@H](C)/C=C/C=C/C=C/C=C/C=C/C=C/C=C/[C@H](O[C@@H]2O[C@H](C)[C@@H](O)[C@H](N)[C@@H]2O)C[C@@H]2O[C@](O)(C[C@@H](O)C[C@@H](O)[C@H](O)CC[C@@H](O)C[C@@H](O)CC(=O)O[C@H]1C)C[C@H](O)[C@H]2C(=O)O | microbial growth | ATCC90113 | – | IC50 | 1.14 µg/mL (≈ 1.23 µM) |
